# Assay outcomes: PubChem BioAssay, several laboratories
# PABP polyA inh = blocks human PABP binding to poly(A) RNA; P11940; fluorescence polarization; calls only at 35 µM; actives 1% (n = 290,000); AID 2014;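 note: calls also rest on retests at 20 µM and on dose response follow-up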
# SUMO HTRF inh = blocks human SUMOylation mediated by UBC9 | HTRF SUMOylation assay, SAE1/SAE2 + UBC9, in vitro | inhibition, % at 35 µM | AID 2006 | actives 0.36% (n = 290,000) | P63279; in the data active = inhibition above about 50%, passing the limit was not always enough; inconclusive = no clear call, values can overlap the other calls
# Target sequence (P63279 whole entry, looked up): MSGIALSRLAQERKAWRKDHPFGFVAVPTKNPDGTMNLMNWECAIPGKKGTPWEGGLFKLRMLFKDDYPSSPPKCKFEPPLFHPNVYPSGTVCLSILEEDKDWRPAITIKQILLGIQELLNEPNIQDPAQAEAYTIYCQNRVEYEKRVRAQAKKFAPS
# eIF4E-4G inh = blocks eIF4E binding to eIF4G; AID 782; inhibition, % at 21.7 µM; TR-FRET eIF4E-eIF4GI(517-606) binding, 2 h; actives 0.37% (n = 220,000);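 active = inhibition above about 30%, limit read from the data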;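 note: 0% = full FRET control wells and 100% = background wells lacking eIF4GI fragment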
# eIF4H FP inh = inhibitors of RNA binding by human eIF4H; eIF4H fluorescence polarization binding assay; inhibition, % at 35 µM; actives 0.94% (n = 290,000);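 note: calls also rest on retests at 20 µM and on dose response follow-up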
# PABP1 MLLE inh = blocks PAM2 peptide binding to the PABP1 MLLE domain; P11940; GST-MLLE / FITC-PAM2 fluorescence polarization; inhibition, % at 20 µM; actives 0.36% (n = 360,000); AID 588489; in the data active = inhibition above about 35%, passing the limit was not always enough;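 note: plate controls were DMSO wells with GST-MLLE for no effect and wells lacking GST-MLLE protein for full effect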
# HCV core dimer = HCV core protein dimerization inhibition; inhibition, % at 5 µM; AID 1899; actives 0.33% (n = 300,000); TR-FRET GST/Flag-core106 dimerization, 1536-well;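 active = inhibition above the mean of all tested compounds plus 3 SD, set per screening campaign, cut at about 45% in these data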
#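 Assay system – GST-tagged and Flag-tagged HCV core protein residues 1-106 · Quantity – core106 proteins, GST 13.5 nM and Flag 17 nM · Benchmarks – unlabelled core106 and no-GST-core106 wells · Read-out basis – percent inhibition of core106 dimerization signal · Detection – time-resolved FRET, ex 340 nm, em 617 and 671 nm · Schedule – 4 h at 22.5 °C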
# * = called active by the depositor; i = inactive; u = inconclusive; x = no result shown; + = active, no number; [ ] = remark or other dose. Compounds with a hit are over-represented: about 1.8% of the library has one in this group of screens. Unless noted, the rule behind the calls is not given here.
SMILES,PABP polyA inh,SUMO HTRF inh,eIF4E-4G inh,eIF4H FP inh,PABP1 MLLE inh,HCV core dimer
CC(=NN1CC(=O)NC1=O)c1ccc([N+](=O)[O-])o1,x,x,x,x,0,x
CC(C)c1ccc(C2NC(=S)NC3=C2C(=O)CCC3)cc1 (stereo not drawn),i,1,8,+,-126,2
CCOc1ccc(S(=O)(=O)NC2CCCCCC2)cc1,i,-6,-4,-6,-9,3
CC(=O)c1ccc(-n2c(-c3cc(-c4ccco4)[nH]n3)n[nH]c2=S)cc1,i,-3,-5,56,-21,18
Cc1ccc(S(=O)(=O)N(C)C)cc1NC(=S)NNC(=O)C1CC1,i,-2,2,-2,-28,-4
O=C(/C=C/c1ccco1)NC(=S)Nc1cccc(C(=O)O)c1,+,34,x,86*,20,9
NC(=O)C1CCN(C2=C(Cl)C(=O)c3ccccc3C2=O)CC1,i,8,18,12,38,-14
O=C(/C=C/c1ccccc1)N1CCC(c2ccccc2)C1 (stereo not drawn),i,-13,-37,9,-2,9
Cc1ccc(/C(N)=N/OC(=O)CSc2ccccc2)cc1,i,9,2,1,20,6
Cc1cccc(Nc2n[nH]c(=S)s2)c1C,i,7,58*,-4,30,-8
CCOC(=O)N1CC=C2C(C#N)=C(N)C(C#N)(C#N)[C@H](c3cccs3)C2C1 (stereo partly drawn),i,20,2,u,17,9
Cc1cc(OCC(=O)NCc2ccccn2)c2c(C)c(Cc3ccccc3)c(=O)oc2c1,i,0,x,-8,1,4
Cc1cc(C)nc(Nc2nc(-c3ccccc3)cs2)n1,i,-1,x,-12,8,-9
O=C(COc1ccccc1)Nc1c2c(nn1-c1ccc(F)cc1)CS(=O)(=O)C2,i,5,x,-3,1,-1
COc1cccc(NC(=O)CN(C)C(=O)c2cc(-c3ccco3)nc3ccccc23)c1,x,x,x,x,-13,18
CC(=O)Nc1ccc(SCCN2CC[C@@H](C(C)(C)C)CCC2=O)cc1,x,x,x,x,41*,x
CC(=O)Nc1cccc(NC(=O)c2cc(-c3cccnc3)nc3ccc(Cl)cc23)c1,i,-1,0,-4,-15,1
O=C(N/N=C\c1cc(Br)c(Br)o1)c1cncc(Br)c1,i,22,-4,-7,11,0
O=C(Cc1ccccc1)Nc1nnc(-c2ccco2)s1,+,69,-5,64,-6,3
C#Cc1ccc([C@@H]2C=C(C(=O)OCC=C)O[C@H](OCC)[C@H]2CCCO)cc1,i,-3,6,88*,7,-10
CC(=O)NC(c1ccc(C(C)C)cc1)c1ccc2cccnc2c1O (stereo not drawn),i,56*,x,10,6,6
Cc1ccc(NC(=O)Cn2c(=O)oc3cc(S(=O)(=O)N4CCC(C)CC4)ccc32)cc1C,i,50*,0,2,-9,24
CN(Cc1ccc(Cl)cc1)C(=O)COC(=O)CSc1ccc([N+](=O)[O-])cc1,x,x,x,x,40*,x
CC(=O)Nc1ccc(S(=O)(=O)NCc2ccc3c(c2)cc(C)n3C)cc1,+,-3,-2,55*,50,-13
CC(C)c1ccc(OCC(=O)N2CCN(C(=O)c3ccco3)CC2)cc1,i,3,x,1,12,x
SMILES,PABP polyA inh,SUMO HTRF inh,eIF4E-4G inh,eIF4H FP inh,PABP1 MLLE inh,HCV core dimer
CC1CCCCC1NC(=O)CCS(=O)(=O)c1cc2c(cc1Cl)NC(=O)CO2 (stereo not drawn),i,15,x,-2,11,-3
CCC12CCCN3CCc4c(n(c5ccccc45)C(O)(C(=O)OC)C1)C32 (stereo not drawn),+,32,0,96*,-1,5
Cc1c(-c2ccnc3cc(C(=O)O)nn23)cnn1C,i,39,23,18,-6,6
O=C(/C=C/c1cn(-c2ccccc2)nc1-c1cccnc1)c1ccco1,i,11,4,10,5,62*
O=C(COC(=O)C1CC(O)CN1S(=O)(=O)c1ccccc1[N+](=O)[O-])c1ccc[nH]1 (stereo not drawn),x,x,x,x,-9,x
Cc1cc(C)c2nc(-c3ccccn3)cc(C(=O)N3CCCC3)c2c1,i,4,x,8,23,48*
CN(CC(=O)Nc1ccc(F)cc1)C(=O)c1cc(-c2ccco2)nc2ccccc12,x,x,x,x,-69,50*
COc1ccc(S(=O)(=O)NCC2CCCN(C(=O)CCC(F)(F)F)C2)cc1 (stereo not drawn),i,11,x,-1,2,-1
Cc1cc(C)cc(N2C(=O)CC(Sc3ccccc3C(=O)O)C2=O)c1 (stereo not drawn),i,12,5,-4,41*,-5
CCCc1nc2sc3ccccc3c(=O)c2c(=O)n1Cc1ccco1,+,-4,6,64*,27,x
CC(OC(=O)Cc1ccccc1[N+](=O)[O-])C(=O)NC(=O)NC1CCCCC1 (stereo not drawn),x,x,x,x,5,0
N#Cc1c(NC(=O)CN2CCN(S(=O)(=O)c3ccc4c(c3)OCCO4)CC2)sc2c1CCC2,i,42,-6,13,-21,71*
Cc1cc(C)c(NC(=O)C2CCCN2CCOC(=O)c2ccccc2)c(C)c1 (stereo not drawn),i,-14,5,-3,6,12
CCOc1ccc(/C=C/C2=Cc3c(sc(NC(=O)CSc4n[nH]c(N)n4)c3C#N)C(C)(C)C2)cc1,u,0,2,u,-53,72*
O=c1[nH]c(C(F)(F)C(F)(F)C(F)(F)F)no1,x,x,x,x,7,x
CN(C)S(=O)(=O)c1ccc(C(=O)OCC(=O)NCc2ccco2)cc1,u,0,8,69*,-15,6
CC(C)Cc1nnc(NC(=O)Cc2cccs2)s1,+,12,30,74*,-58,67*
CN(C(=O)COC(=O)c1ccc2c(c1)OCO2)c1c(N)n(Cc2ccccc2)c(=O)[nH]c1=O,x,x,x,x,5,-2
Cc1cnc(C(=O)OCC(=O)Nc2ccccc2[N+](=O)[O-])cn1,x,x,x,x,0,x
CCOC(=O)CSc1ccc(S(=O)(=O)N2CCCCC2)cc1[N+](=O)[O-],i,1,4,-1,-1,0
Cc1cc(/C=C(\C#N)C(=O)Nc2ccccc2)c(C)n1-c1cccnc1,i,15,3,6,11,16
C=CCn1c(C)cc(C(=O)COc2ccc(C)nc2[N+](=O)[O-])c1C,i,14,4,u,-3,-2
NS(=O)(=O)c1ccc(CCNC(=O)CSc2nc3ccccc3c(=O)n2CCC(=O)N2CCCCC2)cc1,i,22,1,3,7,0
